Assay results reported in ChEMBL document CHEMBL1156002, “Synthesis, Raman, FT-IR, NMR spectroscopic characterization, antimicrobial activity, cytotoxicity and DNA binding of new mixed aza-oxo-thia macrocyclic compounds” (2009).
Values after ≈ are worked out from the molar mass of the structure shown. Active and inactive are the calls of the source. The calls are words filed in the database; no cut-off is given here.

Columns and labels:
[1] = tested on: Klebsiella pneumoniae; test: Antibacterial activity against Klebsiella pneumoniae UC57 after 24 hrs by broth micro dilution method; type: functional; conditions: UC57, 24 h
[2] = tested on: Bacillus cereus; test: Antibacterial activity against Bacillus cereus ATCC 7064 after 24 hrs by broth micro dilution method; type: functional; conditions: ATCC 7064, 24 h
[3] = tested on: Micrococcus luteus; test: Antibacterial activity against Micrococcus luteus La 2971 after 24 hrs by broth micro dilution method; type: functional; conditions: La 2971, 24 h
[4] = tested on: Mycolicibacterium smegmatis; test: Antibacterial activity against Mycobacterium smegmatis CCM 2067 after 24 hrs by broth micro dilution method; type: functional; conditions: CCM 2067, 24 h
[5] = tested on: Pseudomonas aeruginosa; test: Antibacterial activity against Pseudomonas aeruginosa ATCC 27853 after 24 hrs by broth micro dilution method; type: functional; conditions: ATCC 27853, 24 h
[6] = tested on: Kluyveromyces marxianus; test: Antifungal activity against Kluyveromyces fragilis NRRL 2415 after 24 hrs by broth micro dilution method; type: functional; conditions: NRRL 2415, 24 h
Procedure, shortened: (§1)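 Broth microdilution was run in cation-adjusted Mueller Hinton Broth. Compounds were dissolved in DMSO at 2 mg mL^-1 and serially diluted two-fold. Yeast precultures were grown in Malt Extract Broth for 48 h. The final inoculum was about 10⁶ cfu mL^-1, and plates were incubated at 37 °C for 24 h. The MIC was read from this series.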

[7] = tested on: Candida albicans; test: Antifungal activity against Candida albicans ATCC 10231 after 24 hrs by broth micro dilution method; type: functional; conditions: ATCC 10231, 24 h; procedure, shortened: as §1
[8] = Cytotoxicity against human 23132/87 cells assessed as cell viability at 0.1 uM after 24 hrs by MTT assay; type: functional; conditions: 23132-87, 24 h, read-out: Activity
Procedure, shortened: (§2)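 Cells were seeded at 3.10³–5.10³ per well in RPMI 1640 with 10% FBS, 4 mM L-glutamine and penicillin/streptomycin, then held 24 h at 37 °C under 5% CO₂. Ligands (DMSO, final 0.5% v/v) were added at 0.1–100 for 24 or 48 h. MTT was added for 4 h and dissolved in 50% DMF/5% SDS. A570 was read, and cytotoxicity was calculated as 100×(OD treated/OD untreated).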

[9] = Cytotoxicity against human 23132/87 cells assessed as cell viability at 1 uM after 24 hrs by MTT assay; type: functional; conditions: 23132-87, 24 h, read-out: Activity; procedure, shortened: as §2
[10] = Cytotoxicity against human 23132/87 cells assessed as cell viability at 10 uM after 24 hrs by MTT assay; type: functional; conditions: 23132-87, 24 h, read-out: Activity; procedure, shortened: as §2
[11] = Cytotoxicity against human 23132/87 cells assessed as cell viability at 0.1 uM after 48 hrs by MTT assay; type: functional; conditions: 23132-87, 48 h, read-out: Activity; procedure, shortened: as §2
[12] = Cytotoxicity against human 23132/87 cells assessed as cell viability at 1 uM after 48 hrs by MTT assay; type: functional; conditions: 23132-87, 48 h, read-out: Activity; procedure, shortened: as §2
[13] = Cytotoxicity against human 23132/87 cells assessed as cell viability at 10 uM after 48 hrs by MTT assay; type: functional; conditions: 23132-87, 48 h, read-out: Activity; procedure, shortened: as §2
[14] = tested on: A549; test: Cytotoxicity against human A549 cells assessed as cell viability at 0.1 uM after 24 hrs by MTT assay; type: functional; conditions: A549, 24 h, read-out: Activity; procedure, shortened: as §2
[15] = tested on: A549; test: Cytotoxicity against human A549 cells assessed as cell viability at 1 uM after 24 hrs by MTT assay; type: functional; conditions: A549, 24 h, read-out: Activity; procedure, shortened: as §2
[16] = tested on: A549; test: Cytotoxicity against human A549 cells assessed as cell viability at 10 uM after 24 hrs by MTT assay; type: functional; conditions: A549, 24 h, read-out: Activity; procedure, shortened: as §2
[17] = tested on: A549; test: Cytotoxicity against human A549 cells assessed as cell viability at 100 uM after 24 hrs by MTT assay; type: functional; conditions: A549, 24 h, read-out: Activity; procedure, shortened: as §2
[18] = tested on: A549; test: Cytotoxicity against human A549 cells assessed as cell viability at 0.1 uM after 48 hrs by MTT assay; type: functional; conditions: A549, 48 h, read-out: Activity; procedure, shortened: as §2
[19] = tested on: A549; test: Cytotoxicity against human A549 cells assessed as cell viability at 1 uM after 48 hrs by MTT assay; type: functional; conditions: A549, 48 h, read-out: Activity; procedure, shortened: as §2
[20] = tested on: A549; test: Cytotoxicity against human A549 cells assessed as cell viability at 10 uM after 48 hrs by MTT assay; type: functional; conditions: A549, 48 h, read-out: Activity; procedure, shortened: as §2
[21] = tested on: A549; test: Cytotoxicity against human A549 cells assessed as cell viability at 100 uM after 48 hrs by MTT assay; type: functional; conditions: A549, 48 h, read-out: Activity; procedure, shortened: as §2
[22] = tested on: 23132-87; test: Induction of apoptosis in human 23132/87 cells assessed as DNA fragmentation at 100 uM after 24 hrs by DNA fragmentation assay; type: functional, cell-based
Procedure, shortened: (§3)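 10 × 10⁴ cells were seeded in 6-well plates and treated with ligand for 24 h. Cells were then collected and washed in PBS, and DNA was extracted with a kit. Extracts were run on 1.5% agarose alongside a 100 bp marker, an untreated control and DMSO-treated controls, and ladders were visualized under UV.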

[23] = tested on: A549; test: Induction of apoptosis in human A549 cells assessed as DNA fragmentation at 100 uM after 24 hrs by DNA fragmentation assay; type: functional, cell-based; procedure, shortened: as §3
[24] = tested on: A549; test: Induction of apoptosis in human A549 cells assessed as change in nuclear appearance at 100 uM after 24 hrs by hoechst nuclear staining; type: functional, cell-based
Procedure, shortened: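 Cells grown in 6-well plates were treated for 24 h, washed three times in PBS and fixed in ice-cold methanol for 10 min. They were stained with Hoechst 33258 for 5 min, destained in double-distilled water for 5 min and examined by fluorescence microscopy. Untreated and DMSO-treated cells served as controls.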

[25] = tested on: Staphylococcus aureus; test: Antibacterial activity against Staphylococcus aureus ATCC 6538 after 24 hrs by agar disk diffusion assay; type: functional
Procedure, shortened: (§4)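 Disk diffusion with sterile 6 mm discs loaded with DMSO solutions of the test agents and placed on inoculated agar. Bacteria were pre-grown in Nutrient Broth at 30 °C for 24 h, and plates were incubated at 35 °C for 24 h. Each plate carried a reference antibiotic disc matched to the organism, and a DMSO-only solvent control was run.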

[26] = tested on: Bacillus cereus; test: Antibacterial activity against Bacillus cereus ATCC 7064 after 24 hrs by agar disk diffusion assay; type: functional; procedure, shortened: as §4
[27] = tested on: Micrococcus luteus; test: Antibacterial activity against Micrococcus luteus La 2971 after 24 hrs by agar disk diffusion assay; type: functional; procedure, shortened: as §4
[28] = tested on: Proteus vulgaris; test: Antibacterial activity against Proteus vulgaris ATCC 8427 after 24 hrs by agar disk diffusion assay; type: functional; procedure, shortened: as §4
[29] = tested on: Mycolicibacterium smegmatis; test: Antibacterial activity against Mycobacterium smegmatis CCM 2067 after 24 hrs by agar disk diffusion assay; type: functional; procedure, shortened: as §4
[30] = tested on: Listeria monocytogenes; test: Antibacterial activity against Listeria monocytogenes ATCC 15313 after 24 hrs by agar disk diffusion assay; type: functional; procedure, shortened: as §4
[31] = tested on: Pseudomonas aeruginosa; test: Antibacterial activity against Pseudomonas aeruginosa ATCC 27853 after 24 hrs by agar disk diffusion assay; type: functional; procedure, shortened: as §4
[32] = tested on: Kluyveromyces marxianus; test: Antifungal activity against Kluyveromyces fragilis NRRL 2415 after 72 hrs by agar disk diffusion assay; type: functional
Procedure, shortened: (§5)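 Sterile 6 mm paper discs were loaded with ligand solution freshly prepared in DMSO and placed on inoculated agar. The inoculum came from broth cultures: bacteria in Nutrient Broth at 30 °C for 24 h, yeasts in Malt Extract Broth for 48 h. Plates were incubated at 35 °C for 24 h (bacteria) or 25 °C for 72 h (yeasts). A DMSO solvent control and a reference antibiotic disc were included on each plate.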

[33] = tested on: Rhodotorula mucilaginosa; test: Antifungal activity against Rhodotorula rubra DSM 70403 after 72 hrs by agar disk diffusion assay; type: functional; procedure, shortened: as §5
[34] = tested on: Candida albicans; test: Antifungal activity against Candida albicans ATCC 10231 after 72 hrs by agar disk diffusion assay; type: functional; procedure, shortened: as §5
[35] = tested on: Hanseniaspora guilliermondii; test: Antifungal activity against Hanseniaspora guilliermondii DSM 3432 after 72 hrs by agar disk diffusion assay; type: functional; procedure, shortened: as §5
[36] = tested on: Debaryomyces hansenii; test: Antifungal activity against Debaryomyces hansenii DSM 70238 after 72 hrs by agar disk diffusion assay; type: functional; procedure, shortened: as §5

O=C1CCSSCCC(=O)Nc2nc(nc(-c3ccccc3)n2)NC(=O)CCSSCCC(=O)Nc2nc(nc(-c3ccccc3)n2)N1
MIC [1]: 6.25 µg/mL (≈ 8.65 µM) | MIC [2]: 6.25 µg/mL (≈ 8.65 µM) | MIC [3]: 6.25 µg/mL (≈ 8.65 µM) | MIC [4]: 25 µg/mL (≈ 34.6 µM) | MIC [5]: 25 µg/mL (≈ 34.6 µM) | MIC [6]: 1.56 µg/mL (≈ 2.16 µM) | MIC [7]: 3.12 µg/mL (≈ 4.32 µM) | viability at 0.1 µM [8]: > 86% | viability at 1 µM [9]: > 86% | viability at 10 µM [10]: > 86% | viability at 0.1 µM [11]: > 86% | viability at 1 µM [12]: > 86% | viability at 10 µM [13]: > 86% | viability at 0.1 µM [14]: > 86% | viability at 1 µM [15]: > 86% | viability at 10 µM [16]: > 86% | viability at 100 µM [17]: > 86% | viability at 0.1 µM [18]: > 86% | viability at 1 µM [19]: > 86% | viability at 10 µM [20]: > 86% | viability at 100 µM [21]: > 86% | Activity [22]: inactive | Activity [23]: inactive | Activity [24]: inactive | inhibition zone (IZ) [25]: 12 mm | inhibition zone (IZ) [26]: 15 mm | inhibition zone (IZ) [27]: 17 mm | inhibition zone (IZ) [28]: 13 mm | inhibition zone (IZ) [29]: 11 mm | inhibition zone (IZ) [30]: 10 mm | inhibition zone (IZ) [31]: 11 mm | inhibition zone (IZ) [32]: 21 mm | inhibition zone (IZ) [33]: 21 mm | inhibition zone (IZ) [34]: 19 mm | inhibition zone (IZ) [35]: 22 mm | inhibition zone (IZ) [36]: 22 mm

O=C1CSCC(=O)Nc2nc(nc(-c3ccccc3)n2)NC(=O)CSCC(=O)Nc2nc(nc(-c3ccccc3)n2)N1
MIC [1]: 12.5 µg/mL (≈ 20.7 µM) | MIC [2]: 6.25 µg/mL (≈ 10.4 µM) | MIC [3]: 12.5 µg/mL (≈ 20.7 µM) | MIC [4]: 25 µg/mL (≈ 41.5 µM) | MIC [5]: 50 µg/mL (≈ 83 µM) | MIC [6]: 6.25 µg/mL (≈ 10.4 µM) | MIC [7]: 6.25 µg/mL (≈ 10.4 µM) | viability at 0.1 µM [8]: > 86% | viability at 1 µM [9]: > 86% | viability at 10 µM [10]: > 86% | viability at 0.1 µM [11]: > 86% | viability at 1 µM [12]: > 86% | viability at 10 µM [13]: > 86% | viability at 0.1 µM [14]: > 86% | viability at 1 µM [15]: > 86% | viability at 10 µM [16]: > 86% | viability at 100 µM [17]: > 86% | viability at 0.1 µM [18]: > 86% | viability at 1 µM [19]: > 86% | viability at 10 µM [20]: > 86% | viability at 100 µM [21]: > 86% | Activity [22]: inactive | Activity [23]: inactive | Activity [24]: inactive | inhibition zone (IZ) [25]: 12 mm | inhibition zone (IZ) [26]: 14 mm | inhibition zone (IZ) [27]: 14 mm | inhibition zone (IZ) [28]: 12 mm | inhibition zone (IZ) [29]: 10 mm | inhibition zone (IZ) [30]: 10 mm | inhibition zone (IZ) [31]: 9 mm | inhibition zone (IZ) [32]: 15 mm | inhibition zone (IZ) [33]: 17 mm | inhibition zone (IZ) [34]: 16 mm | inhibition zone (IZ) [35]: 20 mm | inhibition zone (IZ) [36]: 18 mm
